Assay outcomes deposited in PubChem by Broad Institute.
This is a sample that favours compounds with a hit; in the whole collection about 1.5% have one here.
S100A4 MyoIIA = inhibitors of human S100A4 binding to myosin IIA peptide. inhibition, % at 10.7 µM. hit rate 0.14% among 360,000. P26447. S100A4/TAMRA-MyoIIA peptide fluorescence polarization;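 active means mean inhibition of at least 70% across replicates, with every replicate also reaching that level; inconclusive means mean inhibition reaches 70% but some replicates fall short; inactive means mean inhibition below 70%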
Target sequence (P26447 whole entry, looked up): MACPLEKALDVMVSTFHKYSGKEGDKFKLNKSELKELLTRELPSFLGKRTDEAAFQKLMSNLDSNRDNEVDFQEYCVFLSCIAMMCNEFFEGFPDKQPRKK
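incubation = readout 5 min after mixing, signal stable up to 60 min | system = S100A4 monomer protein | buffer or medium = HEPES pH 7.2 with CaCl2, KCl, NaCl, DTT, Triton | benchmarks = neutral control DMSO, positive control TFP | also added = fluorescent myosin IIA peptide, 5 nM | compound dosing = one concentration per compound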
dFosB activator = mouse delta FosB homodimer activation; activation, % at 25 µM; hit rate 0.99% among 340,000; purified delta FosB, TAMRA-CDK5 oligo fluorescence polarization; percent of positive-control signal above neutral wells;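 active means mean activation above about 17%, with every replicate also reaching it, limit read from the data, passing the limit was not always enough; inconclusive means only one of the two conditions met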
RAD54 branch = blocks human RAD54 Holliday junction branch migration | Q92698 | FAM/BHQ fluorescence | inhibition, % at 10.4 µM | hit rate 0.14% among 360,000 | AID 602329;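 active means mean normalized replicate activity at least 40 and at least half of replicates scoring 40 or more; inconclusive means only one of the two criteria met; inactive means mean below 40 and under half of replicates reaching 40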;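 further: 0% = median of neutral control wells and 100% = median of positive control wells; inhibitors cause a drop in the FAM fluorescence signal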
RAD52 anneal inh = inhibitors of human RAD52 DNA annealing. P43351. recombinant RAD52 DNA annealing, FRET fluorescence. inhibition, % at 18.7 µM. hit rate 0.46% among 360,000;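 active means every replicate showing at least 50% inhibition; inconclusive means mean inhibition at least 50% but not in every replicate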
Target sequence (P43351 whole entry, looked up): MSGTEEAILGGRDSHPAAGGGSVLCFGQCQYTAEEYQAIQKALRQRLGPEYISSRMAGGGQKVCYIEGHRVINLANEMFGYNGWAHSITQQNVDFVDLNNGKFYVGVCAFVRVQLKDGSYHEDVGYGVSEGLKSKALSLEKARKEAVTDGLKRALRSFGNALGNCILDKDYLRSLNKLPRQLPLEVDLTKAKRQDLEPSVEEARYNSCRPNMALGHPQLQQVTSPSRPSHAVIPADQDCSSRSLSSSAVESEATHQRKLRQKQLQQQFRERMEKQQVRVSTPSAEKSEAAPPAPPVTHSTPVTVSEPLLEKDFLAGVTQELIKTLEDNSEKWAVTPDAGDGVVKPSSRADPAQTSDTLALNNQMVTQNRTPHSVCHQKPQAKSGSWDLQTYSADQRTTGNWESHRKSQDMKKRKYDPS
AF4-AF9 inh = MLL-AF4/AF9 protein interaction inhibition. P42568. AlphaScreen, biotin-AF4 peptide binding to FLAG-AF9. inhibition, % at 10 µM. hit rate 0.47% among 350,000. AID 651704;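 active means every replicate reaching a set inhibition limit, whatever the replicate mean, cut at about 25% in these data; inconclusive means mean inhibition reaches that limit but some replicates miss it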;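 further: 0% = plate neutral control median and 100% = total signal loss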
Active calls of the source: *; i = inactive; ? = inconclusive; nt = no result shown; ! = a repeat was not active.

SMILES	S100A4 MyoIIA	dFosB activator	RAD54 branch	RAD52 anneal inh	AF4-AF9 inh
CCOc1ccc(C2c3[nH]c4ccccc4c3C[C@H]3C(=O)N(C4CCN(Cc5ccccc5)CC4)CC(=O)N23)cc1OC (stereo partly specified)	-18.7	34.7*	4.6	-25.4	5.4
Cc1ccc(-n2c(C)cc(C3N=C(N)Nc4nc5ccccc5n43)c2C)c(C)c1 (stereo unspecified)	-0.9	64.6*	17.7	17.5	?
CCN1CCN(Cc2ccc(NC(=O)c3ccc(C)c(/C=C/c4cnc(Nc5cc(N6CCNCC6)nc(C)n5)cn4)c3)cc2C(F)(F)F)CC1	nt	-255.7	104.9*	nt	nt
CC(C)c1nc(SCC(=O)Nc2c[nH]c(=O)[nH]c2=O)c2cnn(-c3ccccc3)c2n1	3.7	153.2*	nt	-3.2	1.9
COc1ccc(NC(=O)Nc2cccc3c2O[C@H](CN(C)Cc2ccc4c(c2)OCO4)[C@@H](C)CN([C@@H](C)CO)C3=O)cc1	118.5*	nt	-4.5	6.9	-5.0
C[C@@H]1CN([C@@H](C)CO)C(=O)CCCn2cc(nn2)CO[C@H]1CN(C)C(=O)Nc1ccc(N2CCN(C)CC2)cc1	19.0	nt	8.7	67.8*!	10.9
N#CCCN(CCC#N)C(=O)C1c2ccccc2Oc2ccccc21	131.2*	-34.0	-58.9	i	-1.6
CC(C)N1CCc2c(sc(NC(=O)c3ccc(S(=O)(=O)N4CCc5ccccc54)cc3)c2C(N)=O)C1	nt	54.7*	-7.3	nt	nt
O=S(=O)(c1ccccc1)N1CCN(c2nnnn2-c2ccccc2)CC1	nt	?	-3.5	nt	nt
CN(C)c1ccc(C=NC(CO)C(O)c2ccc([N+](=O)[O-])cc2)cc1 (stereo unspecified)	5.2	-1.5	nt	-10.9	5.0
COCC(=O)N1[C@@H](CO)[C@@H]2c3ccccc3N(C(=O)c3ccccc3)C[C@@H]21	1.1	nt	7.5	-9.3	-0.9
Cc1noc(C)c1NC(=O)N(C)C[C@H]1Oc2ccc(NC(=O)c3ccncc3)cc2CC(=O)N([C@H](C)CO)C[C@@H]1C	1.8	nt	4.5	-6.3	0.3
COc1ccccc1NC(=O)Nc1nnc(Cc2ccccc2F)s1	9.0	2.9	nt	8.8	-3.5
C[C@@H]1CN([C@H](C)CO)C(=O)c2cc(N(C)C)ccc2O[C@@H]1CN(C)Cc1ccc(Oc2ccccc2)cc1	22.5	nt	4.2	16.7	51.5*
Cc1cc(NCCCCCCCNc2cc(C)nc3cc([N+](=O)[O-])ccc23)c2ccc([N+](=O)[O-])cc2n1	-0.6	-6.3	nt	77.2*	5.7
CN(C)CC(=O)N[C@H]1C[C@@H]2O[C@H](CO)CC[C@@H]2O[C@@H]1CCc1ccc(C#Cc2ccccc2)cc1	-2.8	nt	nt	59.7*	5.4
Cc1ccc(Nc2nc(N)c3ccccc3n2)cc1Cl	0.7	28.3*	8.9	-11.5	7.7
C[C@@H]1CCCCO[C@H](CN(C)CC2CC2)[C@@H](C)CN([C@H](C)CO)C(=O)c2cc(NC(=O)Nc3ccc4c(c3)OCO4)ccc2O1	-20.6	nt	5.5	22.9	25.5*
COc1ccc2nc(SCC(=O)NN)cc(C)c2c1	nt	1.4	-9.5	nt	nt
CO[C@@H]1CN(C)C(=O)c2ccc(NS(C)(=O)=O)cc2OC[C@H](C)NC[C@@H]1C	-15.8	nt	6.3	-8.6	-2.5
O=C(Nc1ccc(F)cc1)C1CCCN(S(=O)(=O)c2ccc3[nH]c(=O)ccc3c2)C1 (stereo unspecified)	-3.0	18.0*	2.0	-3.4	-1.6
C[C@@H]1CN([C@H](C)CO)C(=O)c2cc(-c3cccc(C#N)c3)cnc2O[C@@H]1CN(C)C(=O)C1CC1	-0.4	nt	2.0	0.1	-0.7
COc1cccc(/C=C/C(=O)NCc2cn3cc(Cl)ccc3n2)c1	-0.8	17.4*	3.9	-2.7	-1.0
N#Cc1nc(COc2ccccc2)oc1N1CCCCCC1	11.0	-7.9	6.0	-4.8	26.9*
C[C@H](CO)N1C[C@H](C)[C@@H](CN(C)Cc2ccc(Cl)c(Cl)c2)Oc2ccc(N(C)C)cc2C1=O	-5.2	nt	-5.9	-7.9	20.0
SMILES	S100A4 MyoIIA	dFosB activator	RAD54 branch	RAD52 anneal inh	AF4-AF9 inh
S=c1nc(-c2ccccc2)[nH]c2ccccc12	1.9	-0.5	3.3	-7.3	-0.3
O=C(C[C@H]1CC[C@H]2[C@@H](COC[C@@H](O)CN2S(=O)(=O)c2ccccc2)O1)NCc1ccc(-c2ccccc2)cc1	0.7	nt	-5.3	36.4	5.4
COc1ccccc1C#Cc1cnc2c(c1)C(=O)N([C@H](C)CO)C[C@H](C)[C@H](CN(C)C(C)=O)O2	11.6	nt	-4.3	7.4	-4.6
Nc1ccc2ncccc2c1N	nt	-5.1	9.4	nt	nt
COc1ccc2c(C)cc(SCC(=O)Nc3cc(C(N)=O)cc(C(N)=O)c3)nc2c1	2.7	67.6*	0.2	-33.3	-12.6
CCCN1[C@H](CO)[C@H](c2ccc(C3=CCCCC3)cc2)[C@@H]1CNC(=O)COC	-1.1	nt	nt	-3.5	-0.9
CC(C)NC(=O)Nc1ccc2c(c1)CC(=O)N([C@@H](C)CO)C[C@@H](C)[C@@H](CN(C)S(C)(=O)=O)O2	3.5	nt	1.8	-4.9	-2.4
N#Cc1cccc(CN2CCC(=O)N([C@H](CO)Cc3ccccc3)CC2)c1	1.6	7.6	3.3	-11.4	44.3*
Cc1ccc2nc(-c3ccc(NC(=O)COC(=O)c4ccc([N+](=O)[O-])o4)cc3)sc2c1	4.4	-8.6	nt	-12.4	2.0
C[C@H](CO)N1C[C@H](C)[C@@H](CN(C)Cc2ccc(-c3ccccc3)cc2)OCc2ccccc2-c2c(n(C)c3ccccc23)C1=O	0.8	nt	nt	80.1*	2.8
Cc1ccc(NC(=O)c2ncn(CC(=O)NCc3ccc4[nH]ccc4c3)n2)cc1C	1.6	1.3	2.4	-1.7	-2.2
COc1ccc(C)c2sc(N(CCCN(C)C)C(=O)c3ccc(S(=O)(=O)N(C)C)cc3)nc12	4.5	0.3	11.7	13.9	3.2
C[C@H]1CCCCO[C@@H](CN(C)C(=O)CCCN(C)C)[C@@H](C)CN([C@@H](C)CO)C(=O)c2cc(NC(=O)Nc3ccc(F)cc3)ccc2O1	5.4	nt	10.9	52.4*	9.2
CCOC(=O)N1CCC(N2C(=O)c3ccc(C(=O)NCCOC)cc3C2=O)CC1	-0.7	1.1	10.4	-8.9	-2.1
COc1ccc(/C=C/C(=O)Nc2ccccc2C(=O)NCC(c2ccc(OC)cc2)N(C)C)cc1 (stereo unspecified)	4.2	-1.6	-1.0	10.6	25.7*
Cc1c2ccncc2cc2c1[nH]c1ccccc12	24.8	78.3*	9.9	21.3	-2.9
CCOC(=O)N1CCN(C2=C(NS(=O)(=O)c3ccc(Br)cc3)C(=O)c3ccccc3C2=O)CC1	0.0	nt	-4.9	-15.8	32.5*
CC(=O)Nc1ccc(S(=O)(=O)NC2=NCN(c3ccc([N+](=O)[O-])cc3)CN2)cc1	0.3	23.9*	-13.9	-12.3	-4.3
O=C1CN(S(=O)(=O)c2ccccc2)C[C@@H]2[C@H](c3ccc(Br)cc3)[C@H](CO)N12	-16.9	nt	nt	-6.2	-2.8
COc1ccc(O)c(C(=O)c2cc(C#N)c(=O)n(-c3ccc(Cl)cc3)c2)c1	-4.3	-9.2	nt	-33.0	29.2*
C[C@@H]1CN([C@H](C)CO)C(=O)c2cc(NC(=O)CCC(F)(F)F)ccc2O[C@@H](C)CCCCO[C@@H]1CN(C)C(=O)C1CCCCC1	2.8	nt	9.3	9.5	0.0
